One block for each compound: values may come before it.
What was measured:
Tubulin = test: Inhibition of tubulin polymerization (unknown origin) incubated for 15 mins followed by GTP addition and measured for 20 mins by spectrophotometry; format: protein-complex assay, Homo sapiens
Procedure, shortened: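 Tubulin assembly assay with tubulin at 10 µM. IC50 for inhibition of polymerization; run in duplicate or triplicate.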

MCF7 = test: Cytotoxicity against human MCF7 cells assessed as reduction in cell growth incubated for 96 hrs by MTT assay; format: functional, cell-based; settings: MCF7, 96 h
Procedure, shortened: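 Growth inhibition of human breast carcinoma cells, reported as IC50; run in duplicate or triplicate.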

Tubulin (Homo sapiens) = Tubulin (Homo sapiens) (UniProt P68371+Q9H4B7+P0DPH7+P68366+Q13509+Q71U36+P04350+Q3ZCM7+P07437+P68363+Q9BQE3+Q6PEY2+Q13885+Q9BVA1+Q9BUF5); test: Inhibition of [3H]colchicine binding to tubulin (unknown origin) at 5 uM incubated for 10 mins by DEAE-cellulose filter method relative to control; format: protein-complex assay
KU812 cell line = test: Cytotoxicity against human KU812 cells expressing IM- sensitive wild type Bcr/Abl assessed as reduction in cell viability incubated for 48 hrs by MTT assay; format: functional, cell-based; settings: KU812, 48 h
[1] = Cytotoxicity against human LAMA84-s cells expressing IM-sensitive wild type Bcr/Abl assessed as reduction in cell viability incubated for 48 hrs by MTT assay; format: functional, cell-based
[2] = Cytotoxicity against IM resistant human LAMA84-r cells assessed as reduction in cell viability incubated for 48 hrs by MTT assay; format: functional, cell-based
KBM5 [3] = test: Cytotoxicity against human KBM5 cells expressing IM- sensitive wild type Bcr/Abl assessed as reduction in cell viability incubated for 48 hrs by MTT assay; format: functional, cell-based; settings: KBM5, 48 h
KBM5 [4] = test: Cytotoxicity against human KBM5 cells expressing IM-resistant Bcr/Abl T315I mutant assessed as reduction in cell viability incubated for 48 hrs by MTT assay; format: functional, cell-based; settings: KBM5, 48 h
[5] = (§1) Cytotoxicity against human U343MG cells assessed as reduction in cell viability incubated for 72 hrs by MTS assay; format: functional, cell-based; settings: U-343MG
Procedure, shortened: (§2)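 Increasing concentrations applied to glioblastoma and neuroblastoma lines to give dose-response viability curves; cytotoxic IC50 from triplicate experiments. Incubation 48 h, except U343MG at 72 h.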

Homo sapiens = organism: Homo sapiens; test: as §1; format: functional, cell-based; procedure, shortened: as §2
U-87 MG = test: Cytotoxicity against human U87MG cells assessed as reduction in cell viability incubated for 48 hrs by MTS assay; format: functional, cell-based, U-87MG ATCC; procedure, shortened: as §2
T98G = test: Cytotoxicity against human T98G cells assessed as reduction in cell viability incubated for 48 hrs by MTS assay; format: functional, cell-based; procedure, shortened: as §2
[6] = Cytotoxicity against human SK-N-BE cells assessed as reduction in cell viability incubated for 48 hrs by MTT assay; format: functional, cell-based; procedure, shortened: as §2
[7] = Cytotoxicity against human SK-N-BE(2)C cells assessed as reduction in cell viability incubated for 48 hrs by MTT assay; format: functional, cell-based; procedure, shortened: as §2
HCT-116 = test: Cytotoxicity against human HCT116 cells assessed as reduction in cell viability incubated for 48 hrs by MTT assay; format: functional, cell-based
HT-29 = test: Cytotoxicity against human HT-29 cells assessed as reduction in cell viability incubated for 48 hrs by MTT assay; format: functional, cell-based
SW480 = test: Cytotoxicity against human SW480 cells assessed as reduction in cell viability incubated for 48 hrs by MTT assay; format: functional, cell-based
SW-620 = test: Cytotoxicity against human SW620 cells assessed as reduction in cell viability incubated for 48 hrs by MTT assay; format: functional, cell-based
T-24 = test: Cytotoxicity against human T24 cells assessed as reduction in cell viability incubated for 48 hrs by MTT assay; format: functional, cell-based; settings: T-24, 48 h
PBMC = test: Cytotoxicity against human PBMC assessed as cell viability by MTT assay; format: cell-based

- IC50 (Tubulin): 500 nM
- inhibition (Tubulin (Homo sapiens)): 90%
Structure (SMILES): COc1cc(C(=O)c2cn(-c3cccc(N)c3)cc2-c2ccccc2F)cc(OC)c1OC
- IC50 (MCF7): 17 nM
- IC50 (KU812 cell line): 14 nM
- IC50 [1]: 15 nM
- IC50 [2]: 14 nM
- IC50 (KBM5 [3]): 18 nM
- IC50 (KBM5 [4]): 22 nM
- Emax [5]: 31%
- IC50 [5]: 68.9 to 69 nM
- inhibition (Homo sapiens): Dose-dependent effect
- Emax (U-87 MG): 22%
- IC50 (U-87 MG): 61 to 61.4 nM
- inhibition (U-87 MG; U-87MG ATCC): Dose-dependent effect
- Emax (T98G): 38.4%
- IC50 (T98G): 54 to 54.4 nM
- inhibition (T98G): Dose-dependent effect
- IC50 [6]: 244 nM
- IC50 [7]: 106 nM
- inhibition (HCT-116): Dose-dependent effect
- IC50 (HCT-116; HCT-116, 48 h): 42 nM
- inhibition (HT-29): Dose-dependent effect
- IC50 (HT-29; HT-29, 48 h): 56 nM
- inhibition (SW480): Dose-dependent effect
- IC50 (SW480; SW480, 48 h): 162 nM
- inhibition (SW-620): Dose-dependent effect
- IC50 (SW-620; SW-620, 48 h): 123 nM
- IC50 (T-24): 34 nM
- Activity (PBMC): Non-Toxic

- IC50 (Tubulin): 670 nM
- inhibition (Tubulin (Homo sapiens)): 39%
Structure (SMILES): COc1cc(C(=O)c2cn(-c3ccccc3)cc2-c2ccccc2Br)cc(OC)c1OC
- IC50 (MCF7): 190 nM

- IC50 (Tubulin): 870 nM
- inhibition (Tubulin (Homo sapiens)): 59%
Structure (SMILES): COc1cc(C(=O)c2cn(-c3ccc(N)cc3)cc2-c2cccc(N)c2)cc(OC)c1OC
- IC50 (MCF7): 78 nM

- IC50 (Tubulin): 520 nM
- inhibition (Tubulin (Homo sapiens)): 69%
Structure (SMILES): COc1cc(C(=O)c2cn(-c3ccc(N)cc3)cc2-c2ccccc2[N+](=O)[O-])cc(OC)c1OC
- IC50 (MCF7): 53 nM
